Test results taken from ChEMBL document CHEMBL2203086, “Structure-Based Discovery of a Novel Pentamidine-Related Inhibitor of the Calcium-Binding Protein S100B” (ACS Med Chem Lett, 2012).

Tests used:
[1] = tested on: Malme-3M; test: Growth inhibition of human MALME-3M cells transfected with S100B siRNA after 4 days by SYBR green assay; type: functional, cell-based
In short: (§1)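 MALME-3M melanoma cells, stable hairpin-vector lines with scrambled control siRNA (high S100B) or S100B knockdown siRNA (clone #7), grown in IMDM with 20% FBS, neomycin omitted during assay. Seeded in 384-well plates and grown 24 h at 37 °C, 5% CO2. Compound added, DMSO in controls, then 4 days incubation. Lysed with 1.2% Igepal plus SYBR Green I (1:10,000) for 24 h. Fluorescence read at 485/520 nm as a DNA/cell-number measure, and IC50 derived.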

[2] = Destabilization of rat/bovine S100B assessed as change in melting temperature by differential scanning calorimetry
In short: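 DSC on S100B dialyzed into 5 mM HEPES pH 7.2, 15 mM NaCl, 10 mM CaCl2, 0.5 mM TCEP, at 40-50 µM per monomer. Compound prepared in dialysis buffer, 200 µM final. Buffer reference scans subtracted and data normalized to protein concentration. Apparent Tm taken from peak maxima, compared against ligand-free S100B.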

[3] = Binding affinity to rat/bovine recombinant S100B expressed in Escherichia coli [HMS174(DE3)strain] by NMR spectroscopy
[4] = tested on: Malme-3M; test: Growth inhibition of human MALME-3M cells overexpressing calcium-binding protein S100B after 4 days by SYBR green assay; type: functional, cell-based; in short: as §1
[5] = Binding affinity to rat/bovine recombinant S100B at tight site expressed in Escherichia coli [HMS174(DE3)strain] by NMR spectroscopy
[6] = Binding affinity to rat/bovine recombinant S100B at weaker site expressed in Escherichia coli [HMS174(DE3)strain] by NMR spectroscopy
[7] = Homo sapiens, Malme-3M, 96 h, read-out: IC50

ΔTm [2] [°C]	SMILES	IC50 [1, 7] [µM]	Kd ([3]; read-out: Kd) [µM]	IC50 [4, 7] [µM]	Kd [5] [µM]	Kd [6] [µM]	IC50 ([1]; malme-3m)	Kd [3]	IC50 ([4]; malme-3m)
18.3	N=C(N)c1ccc(OCCCCCCCOc2ccc(C(=N)N)cc2)cc1 [HEPTAMIDINE]	6.8	6.9	4.2					
1	N=C(N)c1ccc(OCCCCCOc2ccc(C(=N)N)cc2)cc1 [PENTAMIDINE]	12.2		10.2	0.13	40			
	N=C(N)c1ccc(OCCCCCCOc2ccc(C(=N)N)cc2)cc1 [HEXAMIDINE]						Not Active	Not Active	Not Active
